Data published in ChEMBL document CHEMBL1687924, “Antiviral activity of seed extract from Citrus bergamia towards human retroviruses” (Bioorg Med Chem, 2011).
≈ marks a conversion by molar mass, not a printed value. Calls of active or inactive are those of the source. The calls are words filed in the database; no cut-off is given here.

Tests used:
[1] = tested on: Human T-cell leukemia virus type I; experiment: Antiviral activity against Human T-cell leukemia/lymphoma virus type 1 infected in human PBMC assessed as inhibition of tax/rex gene expression at 22.93 ug/ml after 3 weeks post infection by quantitative real time RT-PCR; format: functional; settings: Primate T-lymphotropic virus 1, 504 h
[2] = tested on: Human T-cell leukemia virus type I; experiment: Antiviral activity against Human T-cell leukemia/lymphoma virus type 1 infected in human PBMC assessed as inhibition of tax/rex gene expression after 3 weeks post infection by quantitative real time RT-PCR; format: functional, organism-based; settings: Primate T-lymphotropic virus 1, 504 h
How it was run: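 PBMC infected with HTLV-1. Compounds were added at infection onset, then at half concentration on days 3, 7 and 10 pi; the vehicle was up to 0.5% methanol. Cells were harvested 3 weeks pi and debris removed on a density gradient. tax/rex mRNA was measured by SYBR RQ-PCR normalized to GUSB (2^-ΔΔCt). RQ-IC50 came from three experiments, each in triplicate.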

[3] = tested on: Human immunodeficiency virus 1; experiment: Antiviral activity against HIV1 infected in human PBMC assessed as inhibition of gag gene expression after 5 days post infection by quantitative real time RT-PCR; format: functional, organism-based; settings: Human immunodeficiency virus 1, 120 h
How it was run: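 Donor PBMC (HIV-, HBV-, HCV-seronegative) stimulated overnight with PHA 2 µg/ml, then infected 2 h with clarified H9/HIV-1IIIB supernatant (20 ng/ml p24), then cultured with IL2 20 U/ml. Compounds added 4 h pre-infection and re-added daily at half concentration; vehicle ≤0.5% methanol. Harvest day 5; gag mRNA by SYBR RQ-PCR vs GUSB (2^-ΔΔCt); three experiments in triplicate; IC50.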

[4] = Cytotoxicity against human MOLT3 cells after 24 hrs by MTS assay; format: cell-based, MOLT-3
How it was run: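 MOLT-3 cells (1 × 10^4) were exposed for 1 day in RPMI with 5% FBS to seven concentrations (1 ng/ml–1 mg/ml). MTS formazan formation was read at 490 nm after 1 h with reagent. Mean CC50 comes from three independent experiments.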

[5] = Cytotoxicity against PHA-stimutated human PBMC after 24 hrs by MTS assay; format: cell-based; settings: PHA-stimulated PBMC
[6] = tested on: Human immunodeficiency virus 1; experiment: Antiviral activity against HIV1 infected in human PBMC assessed as inhibition of gag gene expression at 0.23 ug/ml after 5 days post infection by conventional RT-PCR; settings: Human immunodeficiency virus 1, 120 h
[7] = tested on: Human T-cell leukemia virus type I; experiment: Antiviral activity against Human T-cell leukemia/lymphoma virus type 1 infected in human PBMC assessed as inhibition of tax/rex gene expression at 5 ug/ml after 3 weeks post infection by quantitative real time RT-PCR; format: functional, organism-based
How it was run: (§1)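 Compound was added to PBMC cultures at the onset of HTLV-1 infection and re-added at half concentration on days 3, 7 and 10 pi, with 0.5% methanol as vehicle control. Cells were harvested 3 weeks pi and debris removed on a density gradient. Tax/rex mRNA was quantified by SYBR Green RT-PCR (40 cycles, 95/60 °C) against GUSB using the comparative Ct method.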

[8] = tested on: Human immunodeficiency virus 1; experiment: Antiviral activity against HIV1 infected in human PBMC assessed as inhibition of gag gene expression at 1 ug/ml after 5 days post infection by quantitative real time RT-PCR; format: functional, organism-based
How it was run: (§2)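 PBMC were stimulated overnight with 2 µg/ml PHA and infected for 2 h with clarified H9/HIV-1IIIB supernatant at 20 ng/ml p24. They were then cultured with IL-2 20 U/ml. Compound was added 4 h before infection and re-added daily at half concentration, with 0.5% methanol as vehicle control. At 5 days pi, gag mRNA was measured by SYBR Green RQ-PCR in triplicate, normalized to GUSB (2^-ΔΔCt).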

[9] = Inhibition of Human T-cell leukemia/lymphoma virus type 1 reverse transcriptase activity infected in human MT2 cells assessed as level of p19 antigen; format: cell-based, Human T-cell leukemia virus type I; settings: Primate T-lymphotropic virus 1, MT2
[10] = tested on: Human T-cell leukemia virus type I; experiment: Ratio of IC50 for nevirapine to compound IC50 for Human T-cell leukemia/lymphoma virus type 1 reverse transcriptase activity
[11] = target: Human immunodeficiency virus type 1 reverse transcriptase (Human immunodeficiency virus 1, UniProt Q72547); experiment: Inhibition of HIV1 3B reverse transcriptase activity
How it was run: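 Commercial purified HIV-1 RT replaced the virion lysate in the same cell-free reverse transcription/20-cycle amplification assay. RTIC50 came from band densitometry over three independent experiments, with no compound pre-activation.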

[12] = Ratio of zidovudine CC50 to compound CC50 for human MOLT3 cells; format: ADME, cell-based, MOLT-3
[13] = Ratio of Lamivudine CC50 to compound CC50 for human MOLT3 cells; format: ADME, cell-based, MOLT-3
[14] = Ratio of nevirapine CC50 to compound CC50 for human MOLT3 cells; format: ADME, cell-based, MOLT-3
[15] = Ratio of CC50 for PHA-stimulated human PBMC to IC50 for HIV1 infected in human PBMC
[16] = tested on: Human immunodeficiency virus 1; experiment: Antiviral activity against HIV1 infected in human PBMC assessed as inhibition of gag gene expression at 0.27 ug/ml after 5 days post infection by quantitative real time RT-PCR; format: functional; settings: Human immunodeficiency virus 1, 120 h
[17] = tested on: Human T-cell leukemia virus type I; experiment: Antiviral activity against Human T-cell leukemia/lymphoma virus type 1 infected in human PBMC assessed as inhibition of tax/rex gene expression at 10 ug/ml after 3 weeks post infection by quantitative real time RT-PCR; format: functional, organism-based; how it was run: as §1
[18] = tested on: Human immunodeficiency virus 1; experiment: Antiviral activity against HIV1 infected in human PBMC assessed as inhibition of gag gene expression at 10 ug/ml after 5 days post infection by quantitative real time RT-PCR; format: functional, organism-based; how it was run: as §2
[19] = tested on: Human T-cell leukemia virus type I; experiment: Antiviral activity against Human T-cell leukemia/lymphoma virus type 1 infected in human PBMC assessed as inhibition of tax/rex gene expression at 0.27 ug/ml after 3 weeks post infection by quantitative real time RT-PCR; format: functional; settings: Primate T-lymphotropic virus 1, 504 h

Row | SMILES | inhibition at 22.93 µg/mL [1] [%] | IC50 [2] [µg/mL] | IC50 [3] [µg/mL] | CC50 at 24 h [4] [µg/mL] | CC50 at 24 h [5] [µg/mL] | inhibition at 0.23 µg/mL [6] [%] | inhibition [7] | inhibition [8] | IC50 [9] [µg/mL] | Ratio IC50 [10] | IC50 [11] [nM] | selectivity ratio [12] | selectivity ratio [13] | selectivity ratio [14] | Ratio CC50/IC50 [15] | inhibition at 0.27 µg/mL [16] [%] | inhibition [17] | inhibition [18] | inhibition at 0.27 µg/mL [19] [%]
1 | Nc1ccn([C@@H]2CS[C@H](CO)O2)c(=O)n1 [LAMIVUDINE] | 100 | 14.2 (≈ 62.1 µM) | 0.19 (≈ 0.829 µM) | 5.94 (≈ 25.9 µM) | 53 (≈ 231 µM) | 100 | – | – | – | – | – | – | – | – | – | – | – | – | –
2 | CC1(C)O[C@H]2CC(=O)OC[C@]23[C@H]2CC[C@@]4(C)[C@H](c5ccoc5)OC(=O)[C@H]5O[C@]54[C@]2(C)C(=O)C[C@@H]13 [LIMONIN] | – | 1.07 (≈ 2.27 µM) | 0.92 (≈ 1.96 µM) | 202 (≈ 428 µM) | 452 (≈ 960 µM) | – | Active | Active | 0.00031 (≈ 0.000659 µM) | > 1000 | 8.99 | 62 | 33 | 10 | 450 | – | – | – | –
3 | Cc1ccnc2c1NC(=O)c1cccnc1N2C1CC1 [NEVIRAPINE] | – | – | – | 20.1 (≈ 75.3 µM) | 40.9 (≈ 154 µM) | – | – | – | > 0.266 | – | – | – | – | – | – | 100 | – | – | –
4 | CC(=O)O[C@H]1CC(=O)OC(C)(C)[C@@H]2CC(=O)[C@]3(C)[C@H](CC[C@@]4(C)[C@@H](c5ccoc5)OC(=O)[C@H]5O[C@]543)[C@@]12C [NOMILIN] | – | 3.98 (≈ 7.73 µM) | 13 (≈ 25.3 µM) | 756 (≈ 1470 µM) | 692 (≈ 1340 µM) | – | – | – | 0.0026 (≈ 0.00505 µM) | – | 6.65 | 230 | 130 | 40 | – | – | Active | Active | –
5 | Cc1cn([C@H]2C[C@H](N=[N+]=[N-])[C@@H](CO)O2)c(=O)[nH]c1=O [ZIDOVUDINE] | – | 0.16 (≈ 0.599 µM) | – | 3.24 (≈ 12.1 µM) | 31.2 (≈ 117 µM) | – | – | – | – | – | – | – | – | – | – | 100 | – | – | 100
